In ChEMBL document CHEMBL5046317, “Diminishing GSH-Adduct Formation of Tricyclic Diazepine-based Mutant IDH1 Inhibitors” (ACS Med Chem Lett, 2022):
Converted amounts (≈) assume the structure as drawn.

Tests used:
[1] = target: Isocitrate dehydrogenase [NADP] cytoplasmic (Homo sapiens, UniProt O75874, R132H); assay: Inhibition of IDH1 R132H mutant (unknown origin) assessed as reduction in NADPH consumption using alpha-KG as substrate incubated for 60 mins by Kinase-GLO reagent based assay
MOG-G-UVW = assay: Antiproliferative activity against human MOG-G-UVW cells assessed as inhibition of cell proliferation incubated for 72 hrs by cell titer-Glo assay; assay type: functional, cell-based
P-gp (ABCB1) = P-gp (ABCB1) (Homo sapiens, UniProt P08183); assay: Substrate activity at P-gp (unknown origin) transfected in LLC-PK1 cells expressing human MDR1 gene assessed as efflux ratio of permeability across basolateral to apical membrane at 0.1 uM; assay type: ADME, cell-based
Chain of P-gp (ABCB1) (P08183 whole entry): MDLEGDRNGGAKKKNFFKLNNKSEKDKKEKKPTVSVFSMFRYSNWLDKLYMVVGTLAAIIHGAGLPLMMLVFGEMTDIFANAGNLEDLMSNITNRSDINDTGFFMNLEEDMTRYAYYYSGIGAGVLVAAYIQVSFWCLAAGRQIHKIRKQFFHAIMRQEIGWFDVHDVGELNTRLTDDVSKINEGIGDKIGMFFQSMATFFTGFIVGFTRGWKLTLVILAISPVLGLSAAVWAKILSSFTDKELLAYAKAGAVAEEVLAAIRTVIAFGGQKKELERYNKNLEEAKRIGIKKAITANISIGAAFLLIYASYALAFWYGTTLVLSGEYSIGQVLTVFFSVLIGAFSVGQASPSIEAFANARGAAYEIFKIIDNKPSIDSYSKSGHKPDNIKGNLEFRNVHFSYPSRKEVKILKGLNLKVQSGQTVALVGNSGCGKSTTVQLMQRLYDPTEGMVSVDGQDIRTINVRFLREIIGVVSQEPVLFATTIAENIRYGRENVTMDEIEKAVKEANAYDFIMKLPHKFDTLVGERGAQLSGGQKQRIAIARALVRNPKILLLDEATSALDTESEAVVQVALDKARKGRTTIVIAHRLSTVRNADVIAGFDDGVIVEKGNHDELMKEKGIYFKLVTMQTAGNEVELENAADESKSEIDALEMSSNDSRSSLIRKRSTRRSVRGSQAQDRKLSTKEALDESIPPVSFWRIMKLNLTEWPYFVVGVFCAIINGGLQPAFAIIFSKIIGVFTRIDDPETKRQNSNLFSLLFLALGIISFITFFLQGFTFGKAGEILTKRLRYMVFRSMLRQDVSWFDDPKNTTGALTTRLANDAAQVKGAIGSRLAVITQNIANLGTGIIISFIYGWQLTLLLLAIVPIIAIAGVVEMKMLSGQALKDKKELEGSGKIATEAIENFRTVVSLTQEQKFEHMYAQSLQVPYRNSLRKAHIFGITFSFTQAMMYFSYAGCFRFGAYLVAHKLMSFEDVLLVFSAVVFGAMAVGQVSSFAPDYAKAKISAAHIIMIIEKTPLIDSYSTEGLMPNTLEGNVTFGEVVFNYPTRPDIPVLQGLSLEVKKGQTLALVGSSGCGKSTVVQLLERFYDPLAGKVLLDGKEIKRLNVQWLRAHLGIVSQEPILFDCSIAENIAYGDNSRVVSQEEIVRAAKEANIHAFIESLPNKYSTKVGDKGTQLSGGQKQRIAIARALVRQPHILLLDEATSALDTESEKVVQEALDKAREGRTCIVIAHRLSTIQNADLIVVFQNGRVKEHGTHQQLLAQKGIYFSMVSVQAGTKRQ

[2] = Metabolic stability in human liver microsomes assessed as intrinsic clearance; assay type: ADME, Microsome; settings: read-out: CLH
[3] = tested on: P-gp (Mdr1) (Rattus norvegicus); assay: Substrate activity at rat P-gp transfected in […]-MDR1 expressing Mdr1 gene assessed as efflux ratio of permeability across basolateral to apical membrane at 0.1 uM
[4] = target: Isocitrate dehydrogenase [NADP] cytoplasmic (Homo sapiens, UniProt O75874); assay: Inhibition of IDH1 (unknown origin)
Chain of Isocitrate dehydrogenase [NADP] cytoplasmic (Homo sapiens, UniProt O75874) (O75874 whole entry): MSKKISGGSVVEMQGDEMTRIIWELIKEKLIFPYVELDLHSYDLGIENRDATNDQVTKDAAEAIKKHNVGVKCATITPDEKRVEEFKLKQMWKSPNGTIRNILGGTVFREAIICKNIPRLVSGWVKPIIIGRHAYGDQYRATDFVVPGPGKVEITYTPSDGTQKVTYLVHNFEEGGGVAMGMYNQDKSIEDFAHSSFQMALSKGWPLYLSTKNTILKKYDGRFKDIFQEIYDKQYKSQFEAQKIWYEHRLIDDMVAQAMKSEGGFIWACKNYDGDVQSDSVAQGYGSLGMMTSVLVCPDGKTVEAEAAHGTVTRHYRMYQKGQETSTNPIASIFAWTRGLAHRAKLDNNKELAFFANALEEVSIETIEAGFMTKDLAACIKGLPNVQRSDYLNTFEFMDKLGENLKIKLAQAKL

[5] = target: T1, Isocitrate dehydrogenase [NADP], mitochondrial (Homo sapiens, UniProt P48735); assay: Inhibition of IDH2 (unknown origin)
T1 sequence (P48735 whole entry): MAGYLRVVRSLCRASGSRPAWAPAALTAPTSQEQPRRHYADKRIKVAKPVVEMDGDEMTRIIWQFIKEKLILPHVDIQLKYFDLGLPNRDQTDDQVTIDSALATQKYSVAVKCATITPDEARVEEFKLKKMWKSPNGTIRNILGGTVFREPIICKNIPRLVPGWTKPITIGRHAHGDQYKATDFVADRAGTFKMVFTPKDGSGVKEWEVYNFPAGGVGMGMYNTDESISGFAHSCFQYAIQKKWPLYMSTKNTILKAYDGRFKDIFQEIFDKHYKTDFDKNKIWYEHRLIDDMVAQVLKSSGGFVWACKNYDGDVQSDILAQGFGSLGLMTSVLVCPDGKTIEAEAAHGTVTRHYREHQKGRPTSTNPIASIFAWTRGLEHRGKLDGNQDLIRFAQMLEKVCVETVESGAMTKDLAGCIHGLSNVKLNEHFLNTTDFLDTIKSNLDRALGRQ

[6] = target: T2, Nuclear receptor subfamily 1 group I member 2 (Homo sapiens, UniProt O75469); assay: Inhibition of PXR (unknown origin)
T2 sequence (O75469 whole entry): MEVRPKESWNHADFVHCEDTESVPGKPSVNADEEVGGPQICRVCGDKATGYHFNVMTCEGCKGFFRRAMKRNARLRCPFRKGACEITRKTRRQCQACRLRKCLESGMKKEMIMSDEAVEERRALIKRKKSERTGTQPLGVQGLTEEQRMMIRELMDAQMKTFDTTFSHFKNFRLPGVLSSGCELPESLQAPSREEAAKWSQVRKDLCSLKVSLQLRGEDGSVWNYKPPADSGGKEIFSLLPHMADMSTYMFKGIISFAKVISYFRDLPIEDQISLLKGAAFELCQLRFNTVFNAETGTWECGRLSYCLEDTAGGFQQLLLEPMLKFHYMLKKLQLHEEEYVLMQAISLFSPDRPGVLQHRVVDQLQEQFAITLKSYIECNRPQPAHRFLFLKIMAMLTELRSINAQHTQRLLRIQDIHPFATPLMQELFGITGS

Cytochrome P450 3A4 = Cytochrome P450 3A4 (Homo sapiens, UniProt P08684); assay: Inhibition of CYP3A4 (unknown origin); assay type: ADME
Chain of Cytochrome P450 3A4 (P08684 whole entry): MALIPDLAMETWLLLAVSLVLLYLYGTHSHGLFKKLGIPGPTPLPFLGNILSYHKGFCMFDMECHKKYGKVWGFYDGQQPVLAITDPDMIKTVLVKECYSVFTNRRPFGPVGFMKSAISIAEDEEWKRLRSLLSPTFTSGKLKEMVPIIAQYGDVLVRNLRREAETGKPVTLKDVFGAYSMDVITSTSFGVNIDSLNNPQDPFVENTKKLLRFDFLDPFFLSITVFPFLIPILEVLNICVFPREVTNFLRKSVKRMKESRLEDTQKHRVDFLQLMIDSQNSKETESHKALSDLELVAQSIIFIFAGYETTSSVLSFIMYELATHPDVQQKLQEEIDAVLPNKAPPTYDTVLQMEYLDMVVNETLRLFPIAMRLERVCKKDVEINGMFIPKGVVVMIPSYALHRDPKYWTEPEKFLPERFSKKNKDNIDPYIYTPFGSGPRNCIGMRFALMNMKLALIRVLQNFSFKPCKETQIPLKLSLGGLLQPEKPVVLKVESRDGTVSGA

[7] = Drug metabolism in dog liver microsomes assessed as glutathione-adduct formation measured after 60 mins in presence of NADPH; assay type: ADME, Canis lupus familiaris, Microsome; settings: 1 h
[8] = Distribution coefficient, logD of compound at pH 7.4 by HPLC analysis; assay type: physicochemical; settings: octanol/water
[9] = Half life in rat at 0.5 mg/kg, iv measured up to 24 hrs by LC-MS/MS analysis; assay type: ADME, organism-based; settings: in vivo
Outline: (§1)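 Single-dose PK in rat and dog. Rat received 0.5 mg/kg IV and 1 mg/kg PO; dog received 2 mg/kg IV and 10 mg/kg PO. Parameters derived: terminal t1/2, Vd, clearance and oral bioavailability F.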

[10] = Half life in dog at 2 mg/kg, iv measured up to 24 hrs by LC-MS/MS analysis; assay type: ADME, organism-based, Canis lupus familiaris; settings: in vivo; outline: as §1
[11] = Volume of distribution in rat at 0.5 mg/kg, iv measured up to 24 hrs by LC-MS/MS analysis; assay type: ADME, organism-based; settings: in vivo; outline: as §1
[12] = Volume of distribution in dog at 2 mg/kg, iv measured up to 24 hrs by LC-MS/MS analysis; assay type: ADME, organism-based, Canis lupus familiaris; settings: in vivo; outline: as §1
[13] = Clearance in rat at 0.5 mg/kg, iv measured up to 24 hrs by LC-MS/MS analysis; assay type: ADME, organism-based; settings: in vivo; outline: as §1
[14] = Clearance in dog at 2 mg/kg, iv measured up to 24 hrs by LC-MS/MS analysis; assay type: ADME, organism-based, Canis lupus familiaris; settings: in vivo; outline: as §1
[15] = Oral bioavailability in rat 1 mg/kg measured up to 24 hrs by LC-MS/MS analysis; assay type: ADME, organism-based; settings: in vivo; outline: as §1
[16] = Oral bioavailability in dog 10 mg/kg measured up to 24 hrs by LC-MS/MS analysis; assay type: ADME, organism-based, Canis lupus familiaris; settings: in vivo; outline: as §1
[17] = Solubility of the compound at pH 2; assay type: physicochemical; settings: buffer
[18] = Solubility of the compound at pH 6.5; assay type: physicochemical; settings: buffer
[19] = Solubility of the compound at pH 7; assay type: physicochemical; settings: buffer
[20] = Permeability of the compound in pig LLC-PK1 cells expressing MDR1; assay type: ADME, cell-based, Sus scrofa; settings: read-out: permeability

Chain of Isocitrate dehydrogenase [NADP] cytoplasmic (Homo sapiens, UniProt O75874, R132H) (O75874 2-414 R132H limits assumed): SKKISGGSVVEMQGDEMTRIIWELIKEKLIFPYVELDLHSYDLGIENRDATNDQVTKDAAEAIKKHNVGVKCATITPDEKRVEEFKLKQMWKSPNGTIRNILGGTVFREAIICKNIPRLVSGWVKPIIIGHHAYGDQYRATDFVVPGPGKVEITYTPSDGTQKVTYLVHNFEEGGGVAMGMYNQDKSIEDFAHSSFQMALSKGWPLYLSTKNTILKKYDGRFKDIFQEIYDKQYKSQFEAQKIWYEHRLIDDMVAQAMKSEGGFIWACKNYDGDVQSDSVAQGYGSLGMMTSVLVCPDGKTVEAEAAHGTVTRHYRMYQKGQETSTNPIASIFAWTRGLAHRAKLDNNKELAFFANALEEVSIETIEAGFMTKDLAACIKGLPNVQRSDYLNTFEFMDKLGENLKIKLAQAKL

Compound | IC50 [1] [nM] | efflux ratio at 0.1 µM (P-gp (ABCB1)) | CLint scaled [2] [mL/min/kg] | IC50 (MOG-G-UVW) [nM] | further results
Cc1cnc2c(c1)CN(C(=O)[C@H]1CC[C@H](OC(C)C)CC1)c1cc(N3CC4CCC3CO4)ccc1N2 (some centres not stated) | 113 | 2.2 |  | 456 | 
CC(C)O[C@H]1CC[C@H](C(=O)N2Cc3cccnc3Nc3ccc(N4C[C@@H]5C[C@H]4CO5)cc32)CC1 |  |  | 34 | 60.6 | 
CC(C)O[C@H]1CC[C@H](C(=O)N2Cc3nccnc3Nc3ccc(C4CCOCC4)cc32)CC1 | 22.4 | 1.4 | 92 | 146 | 
CC(C)O[C@H]1CC[C@H](C(=O)N2Cc3cccnc3Nc3ccc(N4C[C@H]5CC[C@@H]4CO5)cc32)OC1 | 21.6 |  | 21 | 17.8 | IC50 [4]: > 50000 nM; IC50 [5]: > 50000 nM; IC50 [6]: 18000 nM; IC50 (Cytochrome P450 3A4): 1000 nM
CC(C)O[C@H]1CC[C@H](C(=O)N2Cc3cccnc3Nc3ccc(N4CC5(CCCOC5)C4)cc32)CC1 |  |  |  | 119 | 
CC(C)O[C@H]1CC[C@H](C(=O)N2c3cc(N4C[C@@H]5C[C@H]4CO5)ccc3Nc3ncccc3C2C)CC1 (some centres not stated) | 25.3 | 3.4 | 143 | 88.6 | 
O=C(C1CCN(CC(F)(F)F)CC1)N1Cc2cc(F)cnc2Nc2ccc(N3C[C@@H]4C[C@H]3CO4)cc21 | 8.7 | 2.2 | 33 | 42.4 | 
CC(C)O[C@H]1CC[C@H](C(=O)N2Cc3cncnc3Nc3ccc(N4C[C@@H]5C[C@H]4CO5)cc32)CC1 | 197 | 8.1 | 177 | 810 | 
CC(C)O[C@H]1CC[C@H](C(=O)N2Cc3cc(F)cnc3Nc3ccc(N4CC5CCC4CO5)cc32)CC1 (some centres not stated) | 21.2 | 2.9 |  | 18.2 | 
CC(C)O[C@H]1CC[C@H](C(=O)N2Cc3cccnc3Nc3ccc(C4COCCO4)cc32)OC1 (some centres not stated) |  | 1.1 | 34 | 88.5 | Activity [7]: 7%
CC(C)O[C@H]1CC[C@H](C(=O)N2Cc3cccnc3Nc3cc(F)c(C4COCCO4)cc32)OC1 (some centres not stated) | 32.5 | 1.2 | 58 | 53.6 | logD [8]: 2.67; half-life [9]: 1.1 h; half-life [10]: 6 h; Vd [11]: 3.7 L/kg; Vd [12]: 5.1 L/kg; clearance [13]: 69 mL/min/kg; clearance [14]: 26 mL/min/kg; bioavailability [15]: 100%; bioavailability [16]: 77%; solubility [17]: 143 µM (≈ 67.4 µg/mL); solubility [18]: 154 µM (≈ 72.6 µg/mL); solubility [19]: 123 µM (≈ 58 µg/mL); Papp [20]: 38.7 ×10⁻⁶ cm/s; Activity [7]: 1%
CC(C)O[C@H]1CC[C@H](C(=O)N2Cc3cc(F)cnc3Nc3ccc(-c4cnn(C)c4)cc32)OC1 | 4.9 | 1.2 | 51 | 18.3 | 
CC(C)O[C@H]1CC[C@H](C(=O)N2Cc3cccnc3Nc3cnc(N4C[C@@H]5C[C@H]4CO5)cc32)CC1 | 116 | 6.6 | 64 | 261 | 

The next lines start with results.

IC50 [1] [nM] | efflux ratio at 0.1 µM (P-gp (ABCB1)) | CLint scaled [2] [mL/min/kg] | Compound | IC50 (MOG-G-UVW) [nM] | further results
11200 |  |  | CC(C)O[C@H]1CC[C@H](C(=O)N2Cc3cc(S(C)(=O)=O)cnc3Nc3ccc(N4CC5CCC4CO5)cc32)CC1 (some centres not stated) | > 10000 | 
 | 3.1 | 210 | CC(C)O[C@H]1CC[C@H](C(=O)N2Cc3cccnc3Nc3ccc(N4CC5CCC4CO5)c(F)c32)CC1 (some centres not stated) | 205 | 
28.7 |  |  | CC(C)O[C@H]1CC[C@H](C(=O)N2Cc3cc(Cl)cnc3Nc3ccc(N4CC5CCC4CO5)cc32)CC1 (some centres not stated) | 95.9 | efflux ratio at 0.1 µM [3]: 4.6
181 | 3.7 | 20 | CC(C)O[C@H]1CC[C@H](C(=O)N2Cc3cccnc3Nc3cnc(C4COCCO4)cc32)CC1 (some centres not stated) | 581 | 
15.6 |  |  | COC1C[C@H]2CC[C@@H](C1)N2c1ccc2c(c1)N(C(=O)C1CCN(CC(F)(F)F)CC1)Cc1cccnc1N2 (some centres not stated) | 61 | 
> 50000 | 1.7 | 1500 | O=C(C1CCc2ccccc2CC1)N1Cc2cccnc2Nc2ccc(N3CCOCC3)cc21 | 43 | IC50 [4]: > 5000 nM; IC50 [6]: 3200 nM; IC50 (Cytochrome P450 3A4): > 5000 nM
1390 |  |  | CC(C)O[C@H]1CC[C@H](C(=O)N2Cc3cccnc3Nc3cnn(CC4CCOCC4)c32)CC1 | 5020 | 
11 | 3.6 |  | CC(C)O[C@H]1CC[C@H](C(=O)N2Cc3cccnc3Nc3ccc(N4CC5CCC4CO5)cc32)CC1 (some centres not stated) | 17.2 | 
34.9 |  |  | CC(C)O[C@H]1CC[C@H](C(=O)N2Cc3cccnc3Nc3ccc(N4CCOCC4)cc32)CC1 | 64.4 | 
11 | 1.4 | 22 | CC(C)O[C@H]1CC[C@H](C(=O)N2Cc3cc(F)cnc3Nc3ccc(N4C[C@H]5CC[C@@H]4CO5)cc32)OC1 | 8.1 | 
 | 2.5 | 124 | CC(C)O[C@H]1CC[C@H](C(=O)N2Cc3cccnc3Nc3cc(F)c(N4CC5CCC4CO5)cc32)CC1 (some centres not stated) | 36.2 | 
24.4 | 0.9 | 50 | CC(C)O[C@H]1CC[C@H](C(=O)N2Cc3cc(F)cnc3Nc3ccc(C4COCCO4)cc32)OC1 (some centres not stated) | 56.9 | Activity [7]: 12%
